Screening data as filed in PubChem BioAssay.
T cruzi inh = blocks replication of Trypanosoma cruzi | T. cruzi beta-gal in NIH3T3, luminescence, 90 h | inhibition, % (no concentration beside the values) | 300,000 compounds, 1.4% hits | AID 1885;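 active means mean inhibition across valid replicates above about 55%, limit read from the data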;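 further: signal also drops with host cell toxicity which is not excluded here; 0% = plate median of DMSO wells and 100% = zero luminescence signal; higher percent means less beta-gal luminescence so fewer parasites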
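Assay system: NIH/3T3 host cells with β-galactosidase reporter T. cruzi; input: 5,000 host fibroblasts per well; compound: single 50 nL compound addition per well in DMSO; timing: ≥90 h infection period, 3 h prior cell attachment; measured by: GalScreen β-gal luminescence, detergent lysis, 60 min; evaluation: percent inhibition of parasite-derived β-gal signal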
Lmaj promast = inhibitors of Leishmania major promastigote growth; 200,000 compounds, 9% hits; inhibition, % at 10 µM; Leishmania major promastigotes, resazurin fluorescence viability; in the data active means inhibition above about 50%;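 further: promastigotes grown with compound for 44 hours at 28 °C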
SKKanGAS inh = SKKanGAS growth inhibition; S. pyogenes SKKanGAS, kanamycin growth, BacTiter-Glo, 6 h; inhibition, % at 7.5 µM; 300,000 compounds, 1.3% hits; AID 1662;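 active means mean replicate score, as percent of positive control median, at least 50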;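 further: strain carries kanamycin resistance gene driven by streptokinase promoter and grows in 40 µg/ml kanamycin; loss of luminescence reflects streptokinase promoter inhibition or plain growth inhibition; 0% = median of DMSO wells and 100% = positive control at its reference dose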
Mdm2-MdmX inh = disrupts the human Mdm2-MdmX interaction; O15151+Q00987; SaOS-2 split-luciferase Mdm2/MdmX complementation, luminescence; inhibition, % at 8 µM; 330,000 compounds, 3% hits;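 active means inhibition of at least 50% at 8 µM in the primary screen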
Beta apoptosis = blocks beta cell apoptosis; INS-1E cytokine-induced death, ATP luminescence, 48 h; percent of positive-control rescue, neutral wells zero; protection from apoptosis, % (concentration not given with the values); 300,000 compounds, 0.8% hits; AID 435005;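 active means Every replicate reaches about 75%, or at least half do and their mean reaches it too, limit read from the data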;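 further: 0% = cytokine-treated negative control wells and 100% = positive control rescue; higher means more ATP so stronger rescue from cytokine killing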
CSC inhib = cancer stem cell inhibition. AID 2717. cancer stem cell-like cells viability, luminescence. 300,000 compounds, 1.1% hits. inhibition, % at 7.5 µM; in the data active means inhibition above about 75%; tested in HMLE shEcad cells
Mdm2 MdmX conf = human Mdm2/MdmX binding inhibition, confirmed | shares compounds with Mdm2-MdmX inh | luminescent assay | inhibition, % at 8 µM | 10,000 compounds, 55% hits | AID 489028; in the data active means inhibition above about 40%
FLuc counter = counter-screen for Mdm2/MdmX inhibitors: full-length luciferase. shares compounds with Mdm2-MdmX inh. SaOS-2 full-length luciferase counterscreen, luminescence. inhibition, % at 8 µM. 6,200 compounds, 77% hits;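 active means mean inhibition at 8 µM reaching about 37%, which flags the compound as non-specific, limit read from the data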;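 further: p53-null SaOS-2 cells with luciferase driven by a doxycycline-inducible promoter; compound on cells about two nights before reading with doxycycline added after day one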
Starred values were filed as active, the others as inactive; x = not tested or not shown. Most compounds without a hit are left out; they make up all but 9.4% or so of the library.

SMILES	T cruzi inh	Lmaj promast	SKKanGAS inh	Mdm2-MdmX inh	Beta apoptosis	CSC inhib	Mdm2 MdmX conf	others
O=S(=O)(c1ccc(Cl)cc1)N1CCN(Cc2ccc(O)c3ncccc23)CC1	55*	98*	6	77*	86*	89*	67*	FLuc counter=25
CNC(=O)N1CCC(C(=O)c2c(C)c(C)c(C)c(C)c2C)CC1	0	x	-6	-18	-9	1	x
CCOC(=O)C1=C(N)n2c(s/c(=C\c3cccs3)c2=O)=C(C(=O)OCC)C1c1cccs1 (stereo not given)	-1	-4	4	62*	12	56	50*	FLuc counter=79*
C=CCNc1nc(N)c([N+](=O)[O-])c(Nc2ccccc2OC)n1	-9	x	4	59*	-13	6	18
COc1ccc2cc(C(=O)C3CCCN(C(=O)c4snnc4C)C3)ccc2c1 (stereo not given)	5	7	3	6	3	-1	x
COc1ccccc1CN1C(=NC(=O)CCC2CCCC2)SC2CS(=O)(=O)CC21 (stereo not given)	2	x	2	28	1	-5	x
Oc1ccc(NC(=S)N=Nc2c(O)[nH]c3ccc(Br)cc23)cc1	-48	10	31	70*	x	x	74*	FLuc counter=42*
Cc1nnc(NC(=O)C(C)Sc2nnc(-c3ccco3)n2C(C)C)s1 (stereo not given)	6	x	1	12	3	-2	x
O=C(O)c1cccc(COc2ccc3c(c2)CCC3)c1	-12	x	12	68*	-3	8	78*	FLuc counter=24
COc1cc2c(cc1OC)CN(C(=O)Nc1ccccc1Cl)CC2	-4	x	-2	-10	-2	0	x
N#C/C(=C\c1ccc(-c2ccc(F)cc2)o1)C(=O)Nc1nc(-c2cccs2)cs1	-55	3	8	71*	1	12	21
COc1ccc2cc1Oc1ccc(cc1)C[C@H]1c3c(cc(OC)c4c3Oc3c(ccc5c3[C@H](C2)N(C)CC5)O4)CCN1C	x	x	x	100*	122*	105*	42*	FLuc counter=11
COc1cc(-c2noc(C)c2C(=O)NCCc2ccccc2)cc(OC)c1OC	x	x	x	20	-4	-18	x
Cc1csc2nc(O)c(C(=O)NC3CCCCC3)c(=O)n12	-4	x	0	63*	x	-3	66*	FLuc counter=35
c1ccc(Cn2nnc3c(N4CCN(Cc5ccc6c(c5)OCO6)CC4)ncnc32)cc1	44	-15	1	28	4	68	x
O=C(NCc1ccco1)C(c1ccc(F)cc1)N(Cc1cccnc1)C(=O)Cn1nnc2ccccc21 (stereo not given)	43	-5	-3	11	-3	x	x
NC(=O)C1CCN(C(=O)c2cc3c(s2)CCCC3)CC1	-3	x	0	-2	8	7	x
Cc1sc2ncnc(N/N=C/c3ccc(O)cc3)c2c1C	3	21	-2	2	0	36	x
O=C1CC(c2ccco2)Cc2c1cnn2-c1nc2ccccc2s1 (stereo not given)	-7	-7	11	50*	0	-20	6
Cc1nn(-c2ccccc2Cl)c(Cl)c1/C=N/Nc1nc2ccccc2s1	5	59*	7	87*	7	27	96*	FLuc counter=56*
Cc1cc(C(C)(C)CC(C)(C)C)ccc1OCCOCC[N+](C)(C)Cc1ccccc1	x	x	x	100*	100*	118*	96*	FLuc counter=54*
COc1cccc(C(=O)NC(=S)N2c3ccccc3CC2C)c1OC (stereo not given)	-6	x	-3	-3	x	-8	x
CCN1CCN(c2c(Cl)cccc2NC(=O)c2ccc([N+](=O)[O-])cc2)CC1	19	9	11	3	0	-1	x
CCOC(=O)c1ccc(NC(=O)N2CCOCC2)cc1	6	-8	0	-9	-4	-5	x
COc1ccccc1-n1c2nc3ccccc3nc2c2c(=O)n(-c3cc(C)cc(C)c3)cnc21	28	15	28	17	2	-11	x
SMILES	T cruzi inh	Lmaj promast	SKKanGAS inh	Mdm2-MdmX inh	Beta apoptosis	CSC inhib	Mdm2 MdmX conf	others
Cc1ccc(C)c(NC(=O)CSc2nc(N)c(NC(=O)c3cccs3)c(=O)[nH]2)c1	x	-10	x	x	x	x	x
CCC(C)(C)C1CCc2[nH]nc(C(=O)NCc3ccc(OC)cc3)c2C1 (stereo not given)	x	x	x	33	-1	x	x
NC(=O)c1ccccc1NC(=O)c1ccc2c(c1)OCO2	-6	x	5	-81	1	5	x
O=C(c1cc([N+](=O)[O-])ccc1N1CCOCC1)N1CCN(c2ccccc2)CC1	10	x	-4	58*	53	x	77*	FLuc counter=95*
Cc1c(CCOC(=O)c2cc([N+](=O)[O-])cc([N+](=O)[O-])c2)sc[n+]1CCCCS(=O)(=O)[O-]	10	-11	0	-3	-4	-3	x
CCC1(c2ccc(F)cc2)NC(=O)N(CC(=O)N2CCc3ccccc32)C1=O (stereo not given)	x	x	x	14	-1	-10	x
CC(=O)c1cccc(Nc2c3c(nc4ccccc24)CCC3)c1	-29	x	3	55*	26	61	70*	FLuc counter=72*
CNS(=O)(=O)c1cc(OC)c(OC)cc1CC(=O)OC	-14	-4	-5	26	-5	-15	x
CCOc1ccc(NC(=O)CN(C)C(=O)c2ccc3nc(CC)c(CC)nc3c2)cc1OCC	0	x	-12	-8	-5	-5	x
O=C(Nc1ccccn1)c1cc(-c2cccc(Cl)c2)nc2ccccc12	24	16	2	17	3	13	x
CC(C)C(=O)Nc1nnc(S(=O)(=O)N(C)c2ccc(Cl)cc2)s1	-27	x	13	7	0	-2	x
COc1cc(-c2noc(C)c2C#CCO)cc(OC)c1OC	-17	x	-2	28	-6	2	x
COc1ccc(/C=N/NC(=O)c2cccc(NC(C)=O)c2)c(OC)c1	2	5	-6	6	x	-9	x
COc1cc(CNCCN2CCOCC2)ccc1OCc1ccc(Cl)cc1Cl	49	100*	35	53*	16	x	20
CCOc1ccc2c(c1)C(C)=CC(C)(C)N2S(=O)(=O)c1ccc(C)cc1	47	95*	-9	63*	x	x	61*	FLuc counter=121*
Cc1ccc(CNC(=O)c2ccc(N3CCC4(CC3)CC(c3ccccc3)=NO4)c(N)c2)cc1	33	x	18	55*	18	16	0
CCN(CC)CCNC(=O)CCc1c(C)nc2c(c(C)nn2-c2ccc(C)cc2)c1C	4	x	1	61*	-3	24	32
Cn1c(=O)n(C)c2cc(NS(=O)(=O)c3ccccc3)ccc21	-11	x	-6	51*	-8	-7	19
COC(=O)c1cc(=O)nc2sccn12	5	0	-2	19	-3	-1	x
